In ChEMBL document CHEMBL1133471, “Sequential cytotoxicity: a theory evaluated using novel 2-[4-(3-aryl-2-propenoyloxy)phenylmethylene]cyclohexanones and related compounds” (J Med Chem, 2000):
Starred links: 1 amine or outer side, 2 acyl side, 3 side chain; linkers in the order of their positions; H or OH if unused. Positions of bridges follow the written chain, without caps; N, C: chain ends. Non-standard residues stand in square brackets, D forms with d. Residues, ends and D or L forms follow the SMILES beside them. Chains are numbered I, II in the order given. Actinocin(1to9) = Cc1c2oc3c(C)ccc(C(=O)[*:2])c3nc-2c(C(=O)[*:1])c(N)c1=O; NMeV = CN[C@H](C(=O)O)C(C)C; Sar = CNCC(=O)O

What was measured:
[1] = system: CCRF-CEM; assay: Concentration required to inhibit 50% of cell growth on CEM lymphocytes.; type: functional, cell-based; conditions: Homo sapiens
Summary of the method: (§1)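 Murine P388 D1 and L1210 leukemia cells and human Molt 4/C8 and CEM T-lymphocytes were tested. IC50 is the concentration inhibiting 50% of growth.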

[2] = system: Colon carcinoma cell; assay: Mean graph mid point was measured on colon cancer cells.; type: functional, Homo sapiens
Summary of the method: (§2)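 Human tumor panel of about 55 lines: leukemia, melanoma, non-small-cell lung, colon, CNS, ovarian, renal, prostate and breast. Compounds generally tested from 10^-4 to 10^-8 M, noting 50% growth inhibition for each line. Mean graph midpoints taken for all lines, leukemic lines and colon lines. Duplicate or triplicate runs were averaged.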

[3] = system: Tumor cancer cell line; assay: (§3) Mean graph mid point was measured on all cell lines.; type: functional, Homo sapiens; summary of the method: as §2
[4] = system: leukaemia cell line; assay: Mean graph mid point was measured on leukemic cells.; type: functional, Homo sapiens; summary of the method: as §2
[5] = system: MOLT-4; assay: Concentration required to inhibit 50% of cell growth on human Molt 4/C8 cells.; type: functional, cell-based; summary of the method: as §1
[6] = system: Mus musculus; assay: Ip score was calculated by implanting different tumor cell lines in hollow fibres in mice by the intraperitoneal route(Net cell kill was observed it indicates the cytotoxicity was occurred); type: functional
[7] = Selectivity index is the ratio of MG MID value for all cell lines to that of colon cancer cells; type: functional
[8] = Selectivity index is the ratio of MG MID value for all cell lines to that of leukemic cells; type: functional
[9] = system: L1210; assay: Concentration required to inhibit 50% of cell growth on murine L1210 cells.; type: functional, cell-based; conditions: Mus musculus; summary of the method: as §1
[10] = system: P388; assay: Concentration required to inhibit 50% of cell growth on murine P388 D1 cells.; type: functional, cell-based; conditions: Mus musculus
[11] = species: Mus musculus; assay: Sc score was calculated by implanting different tumor cell lines in hollow fibres in mice by the occurred); type: functional
Summary of the method: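 Mice carried hollow fibers with 12 human tumor lines (colon, breast, NSCLC, melanoma, ovarian, CNS) implanted ip and sc. Compounds were given ip at two doses daily for 4 days. Fibers were collected 1 day after the last dose. Viable cell mass was measured by MTT formazan conversion, giving the sc score.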

[12] = species: Homo sapiens; assay: Inhibition of RNA synthesis was evaluated on human Jurkat T-cells after 8 hours.; type: functional; design: concentration or dose not given beside the values
[13] = species: Homo sapiens; assay: Inhibition of protein synthesis was evaluated on human Jurkat T-cells after 8 hours.; type: functional; design: concentration or dose not given beside the values
[14] = species: Homo sapiens; assay: (§4) Inhibitory concentration was evaluated on human Jurkat T-cells after their exposure for 48 hours; type: functional, cell-based
Summary of the method: (§5)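 Human Jurkat T cells exposed to compounds for 48 h. Viability scored by nigrosin dye exclusion, used in place of trypan blue. IC50 and IC80 taken from the resulting viability data.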

[15] = species: Homo sapiens; assay: as §4; type: functional; summary of the method: as §5
[16] = species: Homo sapiens; assay: Apoptotic index calculated using human Jurkat T cells; type: functional
Summary of the method: (§6)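 Jurkat T cells exposed at concentrations giving IC80 (IC80 determined after 48 h exposure). Nuclei stained with ethidium bromide (0.1% w/v) plus acridine orange (0.1% w/v). Apoptotic index = (cells with apoptotic nuclei / cells counted) × 100.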

[17] = species: Homo sapiens; assay: Apoptotic index was evaluated on human Jurkat T-cells after 24 hours.(Using 80% inhibitory concentration); type: functional; summary of the method: as §6
[18] = system: Mus musculus; assay: Ip score was calculated by implanting different tumor cell lines in hollow fibres in mice by the intraperitoneal route (Net cell kill was not observed).; type: functional
[19] = system: Mus musculus; assay: sc score was calculated by implanting different tumor cell lines in hollow fibres in mice by the subcutaneously route (Net cell kill was not observed).; type: functional
[20] = system: Panel colon (Carcinoma cell lines); assay: Mean graph mid point was measured on colon cancer cell lines.; type: functional, Homo sapiens; summary of the method: as §2
[21] = system: Tumor cell line; assay: as §3; type: functional, Homo sapiens; summary of the method: as §2
[22] = system: leukaemia cell line; assay: Mean graph mid point was measured on leukemicell lines.; type: functional, Homo sapiens; summary of the method: as §2
[23] = system: Mus musculus; assay: Ip score was calculated by implanting different tumor cell lines in hollow fibres in mice by the intraperitoneal route (Net cell kill was not observed); type: functional
[24] = system: Mus musculus; assay: Sc score was calculated by implanting different tumor cell lines in hollow fibres in mice by the subcutaneously route (Net cell kill was not observed); type: functional

Row | Structure (SMILES) | IC50 [1] | MG MID [2] | MG MID [3] | MG MID [4] | IC50 [5] | SI [7] | SI [8] | IC50 [9] | IC50 [10] | further results
1 | CN(C)CC1CCC/C(=C\c2ccc(OC(=O)/C=C/c3ccccc3)cc2)C1=O.Cl (stereo unspecified) | 42.8 µM | 2.21 µM | 2.41 µM | 1.06 µM | 39.5 µM | 1.1 | 2.3 | 32.8 µM | 4.02 µM | Ip score [6]: 12; Subcut score [11]: 14
2 | COc1ccc(C(=O)Oc2ccc(/C=C3\CCCC(CN(C)C)C3=O)cc2)cc1 (stereo unspecified) | 5.07 µM |  |  |  | 2.36 µM |  |  | 2.87 µM | 0.332 µM | 
3 | COc1ccc(/C=C/C(=O)Oc2ccc(/C=C3\CCCC(CN(C)C)C3=O)cc2)cc1 (stereo unspecified) |  |  |  |  |  |  |  |  | 2.41 µM | 
4 | Cc1ccc(/C=C/C(=O)Oc2ccc(/C=C3\CCCC(CN(C)C)C3=O)cc2)cc1 (stereo unspecified) | 7.02 µM |  |  |  | 3.39 µM |  |  | 2.43 µM | 1.29 µM | 
5 | CN(C)CC1CCC/C(=C\c2ccc(OC(=O)/C=C/c3ccc(Br)cc3)cc2)C1=O.Cl (stereo unspecified) | 4.44 µM |  |  |  | 3.06 µM |  |  | 1.78 µM | 4.03 µM | Inhibition [12]: 84.5%; Inhibition [13]: 46.6%; IC50 [14]: 4.47 µM; IC80 [15]: 7.63 µM; Apoptotic index [16]: 59.2
6 | CN(C)CC1CCC/C(=C\c2ccc(OC(=O)/C=C/c3ccc(F)cc3)cc2)C1=O (stereo unspecified) | 6 µM |  |  |  | 3.78 µM |  |  | 1.84 µM | 4.55 µM | 
7 | CN(C)CC1CCC/C(=C\c2ccc(OC(=O)c3ccccc3)cc2)C1=O (stereo unspecified) | 29.4 µM |  |  |  | 24.1 µM |  |  | 23.4 µM | 0.18 µM | 
8 | O=C(CCc1ccccc1)Oc1ccc(/C=C2\CCCCC2=O)cc1 | 34.4 µM |  |  |  | 31.1 µM |  |  | 52.4 µM | 21.9 µM | 
9 | Cc1ccc(/C=C/C(=O)Oc2ccc(/C=C3\CCCCC3=O)cc2)cc1 | 230 µM |  |  |  | 156 µM |  |  | 202 µM | > 50 µM | 
10 | O=C(/C=C/c1ccccc1)Oc1ccc(/C=C2\CCCCC2=O)cc1 | 26 µM | 29.1 µM | 36.3 µM | 8.32 µM | 30.7 µM | 1.3 | 4.4 | 30.7 µM | 20.3 µM | 
11 | O=C(/C=C/c1ccc(Br)cc1)Oc1ccc(/C=C2\CCCCC2=O)cc1 | 131 µM |  |  |  | 180 µM |  |  | 127 µM | > 50 µM | Apoptotic index [17]: 23.3; Inhibition [12]: 77.5%; Inhibition [13]: 69.1%; IC50 [14]: 19.8 µM; IC80 [15]: 31.7 µM; Apoptotic index [16]: 23.3
12 | COc1ccc(/C=C/C(=O)Oc2ccc(/C=C3\CCCCC3=O)cc2)cc1 | 8.78 µM | 25.4 µM | 49.7 µM | 9.36 µM | 2.06 µM | 2 | 5.3 | 10.2 µM | 9.03 µM | 
13 | O=C1CCCC/C1=C\c1ccc(OC(=O)c2ccccc2)cc1 |  |  |  |  |  |  |  |  | > 50 µM | 
14 | O=C1CCCC/C1=C\c1ccc(OC(=O)c2ccc(Cl)cc2)cc1 | 41 µM |  |  |  | 38 µM |  |  | 3.33 µM | 25.5 µM | 
15 | O=C(/C=C/c1ccc(Cl)c(Cl)c1)Oc1ccc(/C=C2\CCCCC2=O)cc1 | 63.8 µM | 100 µM | 91.2 µM | 53 µM | 47.3 µM | 0.9 | 1.7 | 64.8 µM | > 50 µM | 
16 | Cc1ccc(C(=O)Oc2ccc(/C=C3\CCCCC3=O)cc2)cc1 | 22.7 µM |  |  |  | 25.6 µM |  |  | 44.8 µM | > 50 µM | 
17 | COc1ccc(C(=O)Oc2ccc(/C=C3\CCCCC3=O)cc2)cc1 | 36.1 µM |  |  |  | 34 µM |  |  | 43.4 µM | > 50 µM | 
18 | CN(C)CC1CCC/C(=C\c2ccc(OC(=O)c3ccc(Cl)cc3)cc2)C1=O.Cl (stereo unspecified) | 6.15 µM | 1.21 µM | 1.66 µM | 0.307 µM | 5.11 µM | 1.4 | 5.4 | 5.61 µM | 0.425 µM | Ip score [18]: 2; Inhibition [12]: 88.4%; Inhibition [13]: 62%; IC50 [14]: 3.5 µM; IC80 [15]: 5.6 µM; Subcut score [19]: 10; Apoptotic index [16]: 73.3
19 | CN(C)CC1CCC/C(=C\c2ccc(OC(=O)/C=C/c3ccc(Cl)c(Cl)c3)cc2)C1=O.Cl (stereo unspecified) | 5.82 µM |  |  |  | 4.57 µM | 1.5 | 4.3 | 3.31 µM | 4.18 µM | MG MID [20]: 2.38 µM; MG MID [21]: 3.57 µM; MG MID [22]: 0.83 µM
20 | CN(C)CC1CCC/C(=C\c2ccc(OC(=O)/C=C/c3ccc(Cl)cc3)cc2)C1=O.Cl (stereo unspecified) | 3.56 µM | 2.3 µM | 3.58 µM | 0.864 µM | 2.65 µM | 1.6 | 4.1 | 1.74 µM | 1.61 µM | Ip score [23]: 0; Inhibition [12]: 78%; Inhibition [13]: 37%; IC50 [14]: 2.53 µM; IC80 [15]: 4.04 µM; Subcut score [24]: 6; Apoptotic index [16]: 87
21 | O=C(/C=C/c1ccc(Cl)cc1)Oc1ccc(/C=C2\CCCCC2=O)cc1 | 63.4 µM | 81 µM | 91.2 µM | 60.5 µM | 78.6 µM | 1.1 | 1.5 | 64.3 µM | > 50 µM | 
22 | O=C(/C=C/c1ccc(F)cc1)Oc1ccc(/C=C2\CCCCC2=O)cc1 | 14.4 µM |  |  |  | 26.6 µM |  |  | 30.9 µM | > 50 µM | 
23 | N[C@@H](Cc1ccc(N(CCCl)CCCl)cc1)C(=O)O |  | 44.6 µM | 23.5 µM | 4.65 µM |  |  |  |  |  | Inhibition [12]: 85.1%; Inhibition [13]: 17.3%; IC50 [14]: 2.2 µM
24 | C[C@@H]1C[C@@H]([C@H](O)CC2CC(=O)NC(=O)C2)C(=O)[C@@H](C)C1 [CYCLOHEXIMIDE] |  |  |  |  |  |  |  |  |  | Inhibition [12]: 93.3%; Inhibition [13]: 71.9%; IC50 [14]: 0.93 µM; Apoptotic index [16]: 38.3
25 | Cc1c2oc3c(C)ccc(C(=O)N[C@@H]4C(=O)N[C@H](C(C)C)C(=O)N5CCC[C@H]5C(=O)N(C)CC(=O)N(C)[C@@H](C(C)C)C(=O)O[C@@H]4C)c3nc-2c(C(=O)N[C@@H]2C(=O)N[C@H](C(C)C)C(=O)N3CCC[C@H]3C(=O)N(C)CC(=O)N(C)[C@@H](C(C)C)C(=O)O[C@@H]2C)c(N)c1=O [DACTINOMYCIN] (I: T[dV]P[Sar][NMeV] / II: T[dV]P[Sar][NMeV]; ester I:1-I:C, II:1-II:C; linker I:N-II:N via Actinocin(1to9)) |  |  |  |  |  |  |  |  |  | Inhibition [12]: 90.5%; Inhibition [13]: 49.2%; IC50 [14]: 0.0045 µM; IC80 [15]: 0.0072 µM; Apoptotic index [16]: 35.5
26 | O=c1[nH]cc(F)c(=O)[nH]1 [FLUOROURACIL] | 8.9 µM | 7.9 µM | 32.6 µM | 27.6 µM | 23 µM |  |  | 0.28 µM | 0.49 µM | 
27 | C=C1C(=O)O[C@@H]2C[C@@H](C)[C@@H]3C=CC(=O)[C@@]3(C)[C@@H](O)[C@H]12 [HELENALIN] |  | 1.42 µM | 1.45 µM | 0.62 µM |  | 1 | 2.3 |  |  | 
